# Published values from different studies.
# Compare with care: the assays were run in different laboratories.
SMILES,target,observed,mode,method,concentration,endpoint,value
CCN(CC)CCCC[C@H](NC(=O)[C@H](CC(C)C)NC(=O)[C@H](C)NC(=O)[C@H](Cc1ccccc1)NC(=O)c1ccc(C(C)(C)C)cc1)C(=O)N[C@@H](CO)C(=O)OC,"Kappa-type opioid receptor (Oprk1, Rattus norvegicus, UniProt P34975)",ligand displacement,,radioligand,10 µM,remaining binding,9.5%
Oc1cc(Br)cc(Br)c1Oc1ccc(Br)cc1Br,"Sulfotransferase 1B1 (SULT1B1, Homo sapiens, UniProt O43704)",enzyme activity,substrate,,,Km,26.7 µM
COc1ncccc1-c1cnn2ccc(N3CCN(C(=O)OC(C)C)CC3)nc12,"Cyclin-dependent kinase-like 2 (CDKL2, Homo sapiens, UniProt Q92772)",binding,,competition with immobilised ligand,1 µM,remaining binding,53%
Cc1nn(C)cc1-c1nc2c(N3CCN(Cc4ccc(Cl)cc4)CC3)c(Cl)cnc2[nH]1,"Bone morphogenetic protein receptor type-1B (BMPR1B, Homo sapiens, UniProt O00238)",binding,,competition with immobilised ligand,1 µM,remaining binding,100%
CC(C)C[C@H](NC(=O)[C@H]1O[C@@H]1C(=O)O)C(=O)NCCCCN=C(N)N,"Cathepsin S (CTSS, Homo sapiens, UniProt P25774)",enzyme activity,inhibitor,,0.5 µM,inhibition,97%
Nc1ncc(-c2nc(N3CCOCC3)nc(N3CCOCC3)n2)c(C(F)F)n1,"Serine/threonine-protein kinase tousled-like 2 (TLK2, Homo sapiens, UniProt Q86UE8)",binding,,competition with immobilised ligand,10 µM,remaining binding,100%
CCOC(=O)c1ccc(OC(=O)CCCCCNC(=N)N)cc1,"Ubiquitin carboxyl-terminal hydrolase 2 (USP2, Homo sapiens, UniProt O75604)",enzyme activity,inhibitor,,10 µM,inhibition,2%
O=C1CC(c2c(O)cccc2O)Oc2cc(O)cc(O)c21 (centres unmarked),"Replicase polyprotein 1ab, main protease (rep, Severe acute respiratory syndrome coronavirus 2, UniProt P0DTD1)",enzyme activity,inhibitor,,20 µM,inhibition,26.5%
